# High-throughput results: PubChem, several laboratories
# Sampled rows, rich in hits. Any-hit rate of the full collection: about 4.1%.
# KCNK3 inh: human KCNK3 channel inhibition, primary screen; 340,000 tested, 0.84% active; B-score at 10 µM; CHO-KCNK3 thallium flux, FluxOR fluorescence; hits give low values; AID 602410; O14649;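 active means B-score under library mean minus 4 SD, starting fluorescence ratio at most library mean plus 5 SD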;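 further: more negative B-score means stronger inhibition of thallium flux through KCNK3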
# hERG protect: shields human hERG channel from block by proarrhythmic agents; Q12809; CHO-hERG, FluxOR thallium flux, dofetilide IC70 present; activation (rescue from dofetilide block), less the hit threshold, % at 10 µM; 310,000 tested, 0.51% active; AID 1511;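 active means activation above the mean of controls blocked by dofetilide plus 5 SD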;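 further: thallium influx through hERG after potassium depolarization seen as dye fluorescence rise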
# Target sequence (Q12809 whole entry, looked up): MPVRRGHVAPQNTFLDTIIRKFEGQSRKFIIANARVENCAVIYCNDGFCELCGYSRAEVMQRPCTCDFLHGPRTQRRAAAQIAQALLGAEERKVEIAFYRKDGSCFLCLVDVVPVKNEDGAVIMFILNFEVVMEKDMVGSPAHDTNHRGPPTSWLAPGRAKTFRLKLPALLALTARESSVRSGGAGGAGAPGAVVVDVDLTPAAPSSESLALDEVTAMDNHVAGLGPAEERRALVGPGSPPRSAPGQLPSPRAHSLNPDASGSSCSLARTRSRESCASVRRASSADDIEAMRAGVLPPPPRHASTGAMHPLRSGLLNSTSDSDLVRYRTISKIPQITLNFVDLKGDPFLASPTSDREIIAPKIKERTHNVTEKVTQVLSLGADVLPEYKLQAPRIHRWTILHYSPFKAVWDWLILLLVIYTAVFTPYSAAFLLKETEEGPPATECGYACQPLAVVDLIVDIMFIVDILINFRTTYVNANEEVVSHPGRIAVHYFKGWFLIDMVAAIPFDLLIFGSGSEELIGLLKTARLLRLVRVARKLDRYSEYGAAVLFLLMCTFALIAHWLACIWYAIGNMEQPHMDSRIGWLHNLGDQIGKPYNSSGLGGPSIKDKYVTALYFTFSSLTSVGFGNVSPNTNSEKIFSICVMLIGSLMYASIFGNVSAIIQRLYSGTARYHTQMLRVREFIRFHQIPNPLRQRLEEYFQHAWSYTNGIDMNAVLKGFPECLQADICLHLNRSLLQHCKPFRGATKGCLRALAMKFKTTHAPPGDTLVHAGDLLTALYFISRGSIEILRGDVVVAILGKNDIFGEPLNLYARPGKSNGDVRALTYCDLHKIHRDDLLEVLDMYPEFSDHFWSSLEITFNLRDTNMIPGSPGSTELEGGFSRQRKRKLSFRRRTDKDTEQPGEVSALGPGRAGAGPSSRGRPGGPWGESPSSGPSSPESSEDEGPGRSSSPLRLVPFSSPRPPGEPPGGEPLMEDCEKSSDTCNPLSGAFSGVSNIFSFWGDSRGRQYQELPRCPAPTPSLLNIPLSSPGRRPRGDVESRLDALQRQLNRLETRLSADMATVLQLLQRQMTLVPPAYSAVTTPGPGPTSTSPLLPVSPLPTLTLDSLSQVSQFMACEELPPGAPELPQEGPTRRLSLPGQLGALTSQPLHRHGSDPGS
# KCNK9 block: blocks the human KCNK9 two-pore domain potassium channel. B-score at 10 µM. HEK293 KCNK9, FluxOR thallium flux fluorescence; hits give low values. 310,000 tested, 1.2% active. Q9NPC2;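 active means ratio B-score over 3 SD below the library mean, with starting fluorescence within 5 SD of its mean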;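 further: negative B-score means less thallium flux so channel inhibition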
# KCNQ1 act: human KCNQ1 channel potentiation or activation; CHO-K1 KCNQ1, thallium flux FluxOR fluorescence; hits give high values; B-score at 10 µM; 310,000 tested, 0.35% active;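 active means fluorescence ratio B-score, a plate-corrected score, at least three library SD, with initial intensity B-score within 5 SD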
#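 Test system: CHO-K1 cells stably expressing KCNQ1 / Medium: assay buffer / Also added: depolarizing K+/Tl+ stimulus, K2SO4 and Tl2SO4 each 12.5 mM in 5x stock / Incubation: 90 min dye loading and 20 min compound exposure, both at room temperature / Signal: thallium influx via FluxOR fluorescence, kinetic imaging / Evaluation: B score of baseline-normalized fluorescence ratio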
# Cl transport mod: KCC2 (human) Cl- transport modulation. B-score of Tl+ flux slope (higher = more flux/activation; lower = inhibition) at 10 µM. AID 1456. Q9H2X9. 190,000 tested, 2.2% active. KCC2 cells, thallium flux FluoZin-2 fluorescence;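 active means thallium flux slope and its plate-corrected score both differing from the plate sample mean at a set confidence after two filtering rounds, in either direction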;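 further: slope of fluorescence scaled to starting intensity during 10 to 20 s after thallium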
# KCNQ1 inh: human KCNQ1 channel inhibition. P51787. CHO-K1 KCNQ1, FluxOR thallium flux fluorescence; hits give high values. B-score at 10 µM. 310,000 tested, 1.3% active. AID 2642;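 active means compounds whose thallium flux B-score, printed positive for inhibition, exceeds three library SD while starting fluorescence stays within three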;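 further: channel opened by potassium depolarization with thallium stimulus after 20 min compound exposure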
# KCC2 sec1: confirmation of human KCC2 transport modulators; shares compounds with Cl transport mod; HEK293-KCC2, thallium flux, FluoZin2 fluorescence; hits give high values; 3,700 tested, 15% active; normalised thallium flux (F/F0 slope) at 10 µM; AID 1713;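 active means thallium flux slope above the same plate's solvent-only control mean plus 3 SD; inconclusive means the two replicate wells disagree; inactive means no significant difference from solvent-only control wells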
# KCC2 bumet counter: bumetanide-insensitive thallium flux in KCC2 cells with ouabain, counter-screen. HEK293-KCC2 + bumetanide/ouabain, thallium flux FluoZin2; hits give high values. 3,700 tested, 49% active. shares compounds with Cl transport mod. normalized thallium flux at 10 µM;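 active means thallium entry rate above the same plate's blocked-transporter control wells by more than 3 SD; inconclusive means the two repeat wells disagree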;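 further: raw slope of fluorescence over initial fluorescence between 10 and 20 s after thallium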
# KCC2 sec2: confirmation of human KCC2 transport modulators | HEK293-KCC2, thallium flux FluoZin2 fluorescence; actives lie on both sides; F/F0 rise rate, 10–20 s post-thallium | normalized thallium flux at 10 µM | AID 1715 | shares compounds with Cl transport mod | 3,700 tested, 23% active;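 active means thallium flux slope more than 3 SD above or below the plate's solvent-only control mean, mostly below; inconclusive means the two repeat wells disagreed; inactive means no significant shift from solvent-only controls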;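 further: raw slope with 0.1% DMSO as baseline and bumetanide as block control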
# HEK293 Tl flux: counter-screen for KCC2 modulators: effect in parental HEK293 cells | shares compounds with Cl transport mod | thallium flux rate (normalised fluorescence) at 10 µM | 3,700 tested, 46% active | thallium flux FluoZin2, ouabain; baseline-ratio fluorescence slope, 10–20 s after thallium;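 active means thallium flux rate significantly above the same plate's solvent-only control wells, beyond their mean plus 3 SD; inconclusive means the two replicate wells gave conflicting results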
# KCC2 ouabain: KCC2 (human) modulation, ouabain retest | raw Tl+ flux slope (below DMSO = inhibition, above = activation) at 10 µM | shares compounds with Cl transport mod | HEK293-KCC2, thallium flux FluoZin2 fluorescence; bidirectional: low = inhibitor, high = activator | 3,700 tested, 48% active;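 active means thallium flux slope beyond 3 SD from same-plate DMSO control mean in most replicates, usually higher, sometimes lower; inconclusive means repeat tests gave conflicting results; inactive means no significant difference from controls in most replicates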;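 further: slope of initial-normalized fluorescence between seconds 10 and 20 after thallium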
# HEK counter2: acts in parental HEK cells, second KCC2 counter-screen | shares compounds with Cl transport mod | HEK293 parental, thallium flux FluoZin-2 fluorescence slope | thallium flux slope at 10 µM | 3,700 tested, 33% active | AID 1718;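 active means thallium flux slope above the same plate's solvent-control mean plus 3 SD in both duplicate wells; inconclusive means duplicate wells that disagreed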;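 further: run without ouabain in cells lacking the KCC2 cotransporter; slope of fluorescence scaled to its starting value between 10 and 20 s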
# KCNQ1 inh valid: human KCNQ1 channel inhibition, validation assay; inhibition, % at 10 µM; 1,600 tested, 93% active; KCNQ1 cell line, FluxOR thallium flux fluorescence; shares compounds with KCNQ1 inh;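 active means primary screen active, with duplicate mean exceeding buffer control mean plus 3 SD of buffer wells, cut at about 28% in these data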;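 further: 0% = buffer control ratio and 100% = XE991 inhibitor control ratio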
# CHO KCNQ1 ctr: counter-screen for KCNQ1 inhibitors: effect in parental CHO cells; shares compounds with KCNQ1 inh; parental CHO-K1, FluxOR thallium flux fluorescence ratio; hits give low values; zero means no signal rise above baseline; fluorescence ratio (Tl flux) at 10 µM; 1,600 tested, 21% active; AID 588366;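 active means mean of duplicate thallium-flux fluorescence ratios in parental host cells more than 5 SD below the buffer control mean, cut at about 0.38 in these data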;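 further: ratio is peak minus minimum fluorescence divided by baseline fluorescence; actives read low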
# KCNQ2 inh: KCNQ1 inhibitor that also blocks rat KCNQ2 channel. shares compounds with KCNQ1 inh. KCNQ2 cells, FluxOR thallium flux fluorescence. inhibition, % at 10 µM. 1,600 tested, 71% active;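 active means mean percent inhibition of the KCNQ2 thallium signal more than 5 SD above the buffer-only control wells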;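 further: KCNQ2 expressed in CHO cells; 0% = buffer control wells and 100% = XE-991 inhibitor control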
# KCNQ1-KCNE1 inh: KCNQ1 inhibitor that also blocks human KCNQ1/KCNE1 channel | 1,600 tested, 77% active | shares compounds with KCNQ1 inh | inhibition, % at 10 µM | KCNQ1/KCNE1 cells, FluxOR thallium flux fluorescence;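 active means mean percent inhibition of duplicate wells above the buffer-only control mean plus 3 SD of those controls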;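 further: 0% = buffer only wells and 100% = XE-991 inhibitor control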
# Starred values were filed as active, the others as inactive; i = inactive; ? = inconclusive; / = no result given.
SMILES,KCNK3 inh,hERG protect,KCNK9 block,KCNQ1 act,Cl transport mod,KCNQ1 inh,KCC2 sec1,KCC2 bumet counter,KCC2 sec2,HEK293 Tl flux,KCC2 ouabain,HEK counter2,others
S=C(NCCN1CCOCC1)Nc1cccc(Cl)c1,i,-7.9,i,i,/,i,/,/,/,/,/,/,
Fc1ccc(NC(=S)N/N=C/c2ccc(F)c(F)c2)cc1,i,-3.0,i,i,26.6*,i,0.0162*,0.063*,0.0311,0.0223*,0.0439*,0.013*,
CC(C)c1ccc(OCC(=O)NNC(=O)c2cnccn2)cc1,i,-6.8,i,i,5.71*,i,0.00764,0.0109*,0.0333,0.0118*,0.0241*,0.0154*,
COc1ccc(N(C)C(=O)C2CCCN2S(=O)(=O)c2cccc3nsnc23)cc1 (stereo not drawn),i,-9.2,i,i,/,i,/,/,/,/,/,/,
Cc1ccc(S(=O)(=O)N(CCC(=O)O)Cc2ccc(Cl)cc2)cc1,i,-5.3,i,i,/,i,0.00589,0.00666*,0.022*,0.00724,0.0128*,0.0114,
O=C(c1cc(COc2c(F)cccc2F)on1)N1CCc2ccccc2C1,i,-14.5,i,i,-4.44*,i,0.00628,0.0054,0.0346,0.00384,0.0146*,0.0122,
O=C(CCc1ccccc1)c1c(O)cc(O)cc1O,i,-38.0,i,i,-1.43*,10*,0.00545,0.00511,0.025*,0.00809,?,0.0109,KCNQ1 inh valid=123.0*;CHO KCNQ1 ctr=0.367*;KCNQ2 inh=102.0%*;KCNQ1-KCNE1 inh=177.0%*
N#CC(OC(=O)c1ccccc1)c1cccc([N+](=O)[O-])c1 (stereo not drawn),i,/,/,/,/,/,/,/,/,/,/,/,
O=C(c1ccc2c(=O)n(Cc3ccc(Cl)cc3)c(=S)[nH]c2c1)N1CCOCC1,i,-6.9,i,i,/,i,/,/,/,/,/,/,
O=C(NC(=S)Nc1ccccc1[N+](=O)[O-])c1ccccc1Cl,i,-4.6,i,i,18.7*,i,?,0.0336*,0.035,0.019*,0.0297*,0.0133*,
CCOc1cc(/C=C2\SC(=N)N(c3nonc3N)C2=O)ccc1OCCN1CCOCC1,i,-6.7,i,i,-0.453,i,/,/,/,/,/,/,
c1ccc(-c2cn3nc4c(nc3n2)CCCC4)cc1,i,-17.2,i,i,-4.51*,8*,0.00758,0.00503,0.0257*,?,0.0163*,0.00813*,KCNQ1 inh valid=39.5*;CHO KCNQ1 ctr=0.396;KCNQ2 inh=76.3%*;KCNQ1-KCNE1 inh=75.5%*
NS(=O)(=O)c1ccc(CNC(=S)NCc2ccc(F)cc2)cc1,i,-11.4,i,i,/,i,/,/,/,/,/,/,
O=C(C1CCN(S(=O)(=O)c2cccc3cccnc23)CC1)N1CCN(c2ccccn2)CC1,i,-10.0,i,i,/,i,/,/,/,/,/,/,
O=C(Nc1nc(-c2ccccc2)cs1)c1ccccc1NS(=O)(=O)c1ccc(F)cc1,i,-28.9,i,i,-6.49*,10*,0.00583,?,0.0173*,?,0.00963*,0.00969,KCNQ1 inh valid=105.0*;CHO KCNQ1 ctr=0.331*;KCNQ2 inh=i;KCNQ1-KCNE1 inh=151.0%*
CC(C)(C)CC(=O)Nc1nnc(C(F)(F)F)s1,i,-7.1,i,i,0.159,i,/,/,/,/,/,/,
Cc1cc(Cl)ccc1OCC(=O)NNC(=O)c1cnccn1,i,-11.3,i,i,9.45*,i,0.00605,0.0154*,0.0314,0.0153*,?,0.0135*,
CCOC(=O)N1CCN(c2nc3ccccc3nc2C(C#N)S(=O)(=O)c2ccc(C)cc2)CC1 (stereo not drawn),i,-9.8,i,i,/,9*,0.0105,0.00615,0.0273*,?,?,?,KCNQ1 inh valid=61.0*;CHO KCNQ1 ctr=0.511;KCNQ2 inh=i;KCNQ1-KCNE1 inh=50.5%*
CCc1oc2ccccc2c1C(=O)c1cc(Br)c(O)c(Br)c1,i,-28.5,i,i,-1.6,9*,0.00673,0.0188*,0.0222*,0.0111*,?,?,KCNQ1 inh valid=77.0*;CHO KCNQ1 ctr=0.495;KCNQ2 inh=i;KCNQ1-KCNE1 inh=43.0%*
COc1ccc(C2c3c(-c4ccccc4O)n[nH]c3C(=O)N2Cc2ccco2)cc1 (stereo not drawn),i,-9.8,i,i,0.157,i,/,/,/,/,/,/,
COc1ccccc1C(=O)NCCC(=O)NCC(c1ccc(F)cc1)N1CCOCC1 (stereo not drawn),i,-10.7,i,i,/,i,/,/,/,/,/,/,
O=C(Nc1ccc(Oc2ccc(NC(=O)c3ccco3)c(NC(=O)c3ccco3)c2)cc1)c1ccco1,i,-5.0,i,i,-1.27,i,/,/,/,/,/,/,
N#C/C(=C\c1ccncc1)C(=O)Nc1ccc(C(=O)O)cc1,i,-11.9,i,i,/,i,/,/,/,/,/,/,
O=C(COc1ccccc1Cl)NC1CC1,i,-8.7,i,i,/,i,/,/,/,/,/,/,
